Data reported in ChEMBL document CHEMBL3124839, “Polyamine transport inhibitors: design, synthesis, and combination therapies with difluoromethylornithine” (J Med Chem, 2014).
Activity calls are given as the source filed them. The rule behind the calls is not given here.

What was measured:
CHO = assay: Cytotoxicity against CHO cells assessed as growth inhibition after 48 hrs by MTS assay in presence of aminoguanidine; format: cell-based, Cricetulus griseus; conditions: for IC50: Cricetulus griseus, CHO; for IC10: chinese hamster, cho
Procedure, shortened: (§1)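 CHO and transport-deficient CHO-MG* cells (CHO-MG* medium with 2 μg/mL L-proline) plated at 10 000 cells/mL and pretreated 24 h with 1 mM aminoguanidine. Compound in PBS added after overnight incubation, then 48 h at 37 °C, 5% CO2. Growth read by MTS formazan absorbance at 490 nm against untreated control.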

[1] = Inhibition of polyamine transport system-mediated [3H]-spermidine uptake in DFMO-treated CHO cells after 48 hrs in presence of spermidine and aminoguanidine; conditions: Cricetulus griseus
Homo sapiens [2] = species: Homo sapiens; assay: Inhibition of polyamine transport system-mediated [3H]-spermidine uptake in DFMO-treated human L3.6PL cells after 48 hrs in presence of spermine and aminoguanidine
Homo sapiens [3] = species: Homo sapiens; assay: Inhibition of polyamine transport system-mediated [3H]-spermidine uptake in DFMO-treated human L3.6PL cells after 48 hrs in presence of putrescine and aminoguanidine
[4] = Competitive inhibition of polyamine transport system-mediated [3H]-spermidine uptake in DFMO-treated human L3.6PL cells after 15 mins by Lineweaver-Burk plot analysis in presence of aminoguanidine
Procedure, shortened: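 3H-spermidine uptake in L3.6pl cells in HBSS (with Ca2+/Mg2+) at 37 °C for 15 min, with 3H-Spd fixed at 1 μM and PTI at 0–3 μM. Cells were lysed in 0.1% SDS, counted by scintillation and normalized to BCA protein.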

CHO-MG = assay: Cytotoxicity against polyamine transport-deficient CHO-MG cells assessed as growth inhibition after 48 hrs by MTS assay in presence of aminoguanidine; format: ADME, cell-based; conditions: Cricetulus griseus; procedure, shortened: as §1
[5] = Cytotoxicity against human L3.6PL cells assessed as growth inhibition after 48 hrs by MTS assay in presence of aminoguanidine; format: cell-based; conditions: for IC50: Homo sapiens, L3.6pl; for IC10: human, l3.6pl
[6] = Cytotoxicity against human L3.6PL cells assessed as growth inhibition after 48 hrs by MTS assay; format: cell-based
[7] = Inhibition of polyamine transport system-mediated [3H]-spermidine uptake in DFMO-treated human L3.6PL cells after 48 hrs in presence of spermidine and aminoguanidine
[8] = Selectivity ratio of IC50 for polyamine transport-deficient CHO-MG cells to IC50 for CHO cells; format: ADME, cell-based, Cricetulus griseus; conditions: chinese hamster, polyamine transport-deficient CHO-MG cells and CHO cells; read-out: Ratio IC50
[9] = Cytotoxicity against human L3.6PL cells assessed as cell viability at 0.01 uM after 48 hrs by MTS assay in presence of aminoguanidine relative to control; format: cell-based; conditions: read-out: Activity
Procedure, shortened: (§2)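 L3.6pl cells plated at 5000 cells/mL and pretreated 24 h with 250 μM aminoguanidine. Exposed to compound for 48 h at 37 °C. Growth read by MTS absorbance at 490 nm relative to untreated control.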

Homo sapiens [10] = species: Homo sapiens; assay: Inhibition of polyamine transport system-mediated [3H]-spermidine uptake in DFMO-treated human L3.6PL cells at IC10 after 48 hrs in presence of aminoguanidine
[11] = Cytotoxicity against human L3.6PL cells assessed as cell viability at 0.1 uM after 48 hrs by MTS assay in presence of aminoguanidine relative to control; format: cell-based; conditions: read-out: Activity; procedure, shortened: as §2
Homo sapiens [12] = species: Homo sapiens; assay: Inhibition of polyamine transport system in human L3.6PL cells assessed as reduction in intracellular spermidine level at 7 uM after 48 hrs by HPLC analysis in presence of spermidine and aminoguanidine relative to control; format: cell-based
Procedure, shortened: (§3)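 L3.6pl cells (450 000 per 6 mL medium with 10% FBS) pretreated 24 h with 250 μM aminoguanidine, then 48 h at 37 °C with DFMO 8 mM, Spd 1 μM, PTI 7 μM, alone or combined. Acid lysates dansylated with 1,7-diaminoheptane as internal standard and polyamines quantified by HPLC as nmol/mg BCA protein. Growth given relative to untreated control.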

Homo sapiens [13] = species: Homo sapiens; assay: Inhibition of polyamine transport system in human L3.6PL cells assessed as total polyamine level at 7 uM after 48 hrs by HPLC analysis in presence of aminoguanidine relative to control; format: cell-based; procedure, shortened: as §3
Homo sapiens [14] = species: Homo sapiens; assay: Inhibition of polyamine transport system in DFMO-treated human L3.6PL cells assessed as reduction in intracellular putrescine level at 7 uM after 48 hrs by HPLC analysis in presence of spermidine and aminoguanidine; format: cell-based; procedure, shortened: as §3
Homo sapiens [15] = species: Homo sapiens; assay: Inhibition of polyamine transport system in human L3.6PL cells assessed as total polyamine level at 7 uM after 48 hrs by HPLC analysis in presence of spermidine and aminoguanidine relative to control; format: cell-based; procedure, shortened: as §3
Homo sapiens [16] = species: Homo sapiens; assay: Inhibition of polyamine transport system in DFMO-treated human L3.6PL cells assessed as increase in spermine level at 7 uM after 48 hrs by HPLC analysis in presence of spermidine and aminoguanidine relative to control; design: scale not given: the % may be the effect or the level left; procedure, shortened: as §3
[17] = Cytotoxicity against DFMO-treated human L3.6PL cells assessed as growth at 7 uM after 48 hrs in presence of spermidine and aminoguanidine relative to control; format: functional; conditions: read-out: Activity; procedure, shortened: as §3
Homo sapiens [18] = species: Homo sapiens; assay: Inhibition of polyamine transport system in human L3.6PL cells assessed as reduction in intracellular spermidine level at 7 uM after 48 hrs by HPLC analysis in presence of aminoguanidine relative to control; format: cell-based; procedure, shortened: as §3
Homo sapiens [19] = species: Homo sapiens; assay: Inhibition of polyamine transport system in DFMO-treated human L3.6PL cells assessed as total polyamine level at 7 uM after 48 hrs by HPLC analysis in presence of spermidine and aminoguanidine relative to control; procedure, shortened: as §3
[20] = Cytotoxicity against human L3.6PL cells assessed as growth at 7 uM after 48 hrs in presence of spermidine and aminoguanidine relative to control; format: functional; conditions: read-out: Activity; procedure, shortened: as §3
[21] = Cytotoxicity against human L3.6PL cells assessed as growth at 7 uM after 48 hrs in presence of aminoguanidine relative to control; format: functional; conditions: read-out: Activity; procedure, shortened: as §3
Homo sapiens [22] = species: Homo sapiens; assay: Inhibition of polyamine transport system in DFMO-treated human L3.6PL cells assessed as reduction in intracellular spermidine level at 7 uM after 48 hrs by HPLC analysis in presence of spermidine and aminoguanidine relative to control; format: cell-based; procedure, shortened: as §3
[23] = Homo sapiens, L3.6pl, read-out: EC50

## Cl.NCCCCNCCCCNCc1cc(CNCCCCNCCCCN)cc(CNCCCCNCCCCN)c1
CHO
  IC50: > 100 µM
  IC10: 10 µM
[1]
  EC50: 0.34 µM
Homo sapiens [2]
  inhibition: Active
Homo sapiens [3]
  inhibition: Active
[4]
  Ki: 0.036 µM
CHO-MG
  IC50: 66.9 µM
[5]
  IC50: > 100 µM
  IC10: 10 µM
[6]
  IC50: 188 µM
[7]; [23]
  EC50: 0.77 µM

## Cl.NCCCCNCCCCNCc1ccc(CNCCCCNCCCCN)cc1
CHO
  IC50: 0.027 µM
  IC10: 0.001 µM
[8]
  selectivity ratio: 727

## Cl.NCCCCNCCCCNCCCCNCc1cccc(CNCCCCNCCCCNCCCCN)c1
CHO
  IC50: 0.04 µM
  IC10: 0.01 µM
[9]
  viability at 48 h, 0.01 µM: 8%
[8]
  selectivity ratio: 335
CHO-MG
  IC50: 13.4 µM
[5]
  IC50: 7.5 µM
  IC10: 0.01 µM
Homo sapiens [10]
  inhibition: inactive
[7]
  EC50: Not Active

## Cl.NCCCNCCCCNCCCNC(=O)c1cc(C(=O)NCCCNCCCCNCCCN)cc(C(=O)NCCCNCCCCNCCCN)c1
[5]
  IC50: 47.5 µM
  IC10: 8 µM
[7]
  EC50: Not Active

## Cl.NCCCCNCCCCNC(=O)c1cc(C(=O)NCCCCNCCCCN)cc(C(=O)NCCCCNCCCCN)c1
CHO
  IC50: > 100 µM
  IC10: > 100 µM
[1]
  EC50: 60 µM
[4]
  Ki: 0.398 µM
CHO-MG
  IC50: > 100 µM
[5]
  IC50: > 100 µM
  IC10: > 100 µM
[7]; [23]
  EC50: 89.8 µM

## Cl.NCCCCNCCCCNCCCCNC(=O)c1cc(C(=O)NCCCCNCCCCNCCCCN)cc(C(=O)NCCCCNCCCCNCCCCN)c1
CHO
  IC50: 16 µM
  IC10: 1 µM
[8]
  selectivity ratio: 4.3
CHO-MG
  IC50: 69.1 µM
[5]
  IC50: 9.7 µM
  IC10: 1 µM
Homo sapiens [10]
  inhibition: inactive
[7]
  EC50: Not Active

## NCCCCNCCCCNCc1c2ccccc2cc2ccccc12
[8]
  selectivity ratio: 148

## Cl.NCCCCNCCCCNCc1cccc(CNCCCCNCCCCN)c1
CHO
  IC50: 0.028 µM
  IC10: 0.01 µM
[8]
  selectivity ratio: 1070
CHO-MG
  IC50: 30 µM
[11]
  viability at 48 h, 0.1 µM: 8%
[5]
  IC50: 52.2 µM
  IC10: 0.1 µM
Homo sapiens [10]
  inhibition: inactive
[7]
  EC50: Not Active

## Cl.NCCCC[C@H](N)C(=O)NCCCNCCCCNCCCN
CHO
  IC10: > 100 µM
[5]
  IC10: > 100 µM

## CNCCCCNCCCCNCc1cc(CNCCCCNCCCCNC)cc(CNCCCCNCCCCNC)c1.Cl
Homo sapiens [12]
  inhibition: 33%
CHO
  IC50: > 100 µM
  IC10: 10 µM
Homo sapiens [13]
  Activity: 40.4 nmol/mg
Homo sapiens [14]
  inhibition: Active
Homo sapiens [15]
  Activity: 37.4 nmol/mg
Homo sapiens [16]
  Activity: 67%
[1]
  EC50: 0.42 µM
[17]
  growth at 7 µM: 70%
Homo sapiens [18]
  inhibition: 27%
[4]
  Ki: 0.055 µM
CHO-MG
  IC50: 122 µM
[5]
  IC50: > 100 µM
  IC10: 10 µM
Homo sapiens [19]
  Activity: 19.9 nmol/mg
[20]
  growth at 7 µM: 88%
[21]
  growth at 7 µM: 117%
[6]
  IC50: 183 µM
Homo sapiens [22]
  inhibition: 87%
[7]; [23]
  EC50: 1.4 µM
